Experimental data as given in ChEMBL document CHEMBL3877334, “Structural Requirements of HDAC Inhibitors: SAHA Analogues Modified at the C2 Position Display HDAC6/8 Selectivity” (ACS Med Chem Lett, 2017).
Active and inactive are the calls of the source. No cut-off for these calls is given here.

Assays:
HeLa S3 [1] = assay: Selectivity ratio of IC50 for HDAC1 in human HeLaS3 cells to IC50 for full length human C-terminal His-tag HDAC8 expressed in baculovirus expression system
[2] = biological target: T1, Protein deacetylase HDAC6 (Homo sapiens) (UniProt Q9UBN7); assay: Inhibition of HDAC6 in human HeLaS3 cells at 5 uM preincubated for 15 mins followed by HDAC-Glo substrate addition measured after 30 to 45 mins by ELISA; type: cell-based; conditions: HeLa S3
T1 sequence (whole entry): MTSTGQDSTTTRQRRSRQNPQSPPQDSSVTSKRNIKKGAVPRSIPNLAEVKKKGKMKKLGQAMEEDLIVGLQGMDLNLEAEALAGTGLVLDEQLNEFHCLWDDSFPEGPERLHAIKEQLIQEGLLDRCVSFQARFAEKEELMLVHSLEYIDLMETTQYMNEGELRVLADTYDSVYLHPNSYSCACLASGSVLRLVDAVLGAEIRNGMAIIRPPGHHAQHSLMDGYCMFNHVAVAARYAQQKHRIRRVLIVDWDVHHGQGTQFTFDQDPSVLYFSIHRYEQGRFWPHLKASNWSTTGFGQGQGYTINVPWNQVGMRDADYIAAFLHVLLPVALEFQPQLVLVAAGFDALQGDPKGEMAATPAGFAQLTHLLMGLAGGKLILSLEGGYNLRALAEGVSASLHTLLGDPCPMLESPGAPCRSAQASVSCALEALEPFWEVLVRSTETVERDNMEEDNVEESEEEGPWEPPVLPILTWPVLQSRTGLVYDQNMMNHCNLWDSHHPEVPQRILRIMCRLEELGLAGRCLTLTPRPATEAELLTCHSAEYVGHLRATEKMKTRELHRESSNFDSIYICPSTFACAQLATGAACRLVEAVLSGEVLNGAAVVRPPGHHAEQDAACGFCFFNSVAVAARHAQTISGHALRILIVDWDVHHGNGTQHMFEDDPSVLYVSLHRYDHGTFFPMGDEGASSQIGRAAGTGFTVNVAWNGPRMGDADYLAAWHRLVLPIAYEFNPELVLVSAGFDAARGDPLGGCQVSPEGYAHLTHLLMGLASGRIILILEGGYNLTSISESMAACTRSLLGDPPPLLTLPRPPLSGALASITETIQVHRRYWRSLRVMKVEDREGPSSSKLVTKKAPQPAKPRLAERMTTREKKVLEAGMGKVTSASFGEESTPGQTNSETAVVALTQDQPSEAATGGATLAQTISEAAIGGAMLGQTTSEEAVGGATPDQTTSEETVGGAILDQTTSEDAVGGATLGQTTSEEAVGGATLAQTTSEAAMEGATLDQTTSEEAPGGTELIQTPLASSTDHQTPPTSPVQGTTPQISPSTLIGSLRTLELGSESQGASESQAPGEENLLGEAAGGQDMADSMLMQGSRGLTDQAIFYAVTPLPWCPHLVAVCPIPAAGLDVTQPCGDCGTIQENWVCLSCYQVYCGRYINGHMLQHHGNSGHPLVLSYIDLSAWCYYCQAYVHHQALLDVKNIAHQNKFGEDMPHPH
Summary of the method: (§1)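 ELISA-based HDAC activity assay using mammalian-derived HDAC1, -2, -3 and -6. Each analogue was screened at a single concentration, 5 or 10 μM. Data are mean percent deacetylase activity from at least three independent trials with standard error.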

Histone deacetylase 1 = Histone deacetylase 1 (Homo sapiens, UniProt Q13547); assay: Inhibition of HDAC1 in human HeLaS3 cells preincubated for 15 mins followed by HDAC-Glo substrate addition measured after 30 to 45 mins by ELISA; type: cell-based, HeLa S3
HeLa S3 [3] = assay: Selectivity ratio of IC50 for HDAC3 in human HeLaS3 cells to IC50 for full length human C-terminal His-tag HDAC8 expressed in baculovirus expression system
Histone deacetylase 3 = Histone deacetylase 3 (Homo sapiens, UniProt O15379); assay: Inhibition of HDAC3 in human HeLaS3 cells preincubated for 15 mins followed by HDAC-Glo substrate addition measured after 30 to 45 mins by ELISA; type: cell-based, HeLa S3
[4] = biological target: T1, Protein deacetylase HDAC6 (Homo sapiens); assay: Inhibition of HDAC6 in human U937 cells assessed as increase in alpha-tubulin acetylation at Lys-40 residue at 30 uM after 18 hrs by Western blot method; type: cell-based; conditions: U-937
Summary of the method: (§2)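 U937 myeloid leukemia cells were treated with compound, with a 1% DMSO control. For the concentration series the range was 10–60 μM. Cells were then lysed, run on SDS-PAGE and Western blotted for acetyl-α-tubulin and acetyl-histone H3, with GAPDH as load control. Band intensities were quantified as fold increase, given as mean of four independent trials with standard error.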

[5] = biological target: T2, Protein deacetylase HDAC6 (Homo sapiens, UniProt Q9UBN7); assay: Inhibition of HDAC6 in human HeLaS3 cells preincubated for 15 mins followed by HDAC-Glo substrate addition measured after 30 to 45 mins by ELISA; type: cell-based, HeLa S3
T2 sequence (Q9UBN7 whole entry): T1 sequence (whole entry)

HeLa S3 [6] = assay: Selectivity ratio of IC50 for HDAC2 in human HeLaS3 cells to IC50 for full length human C-terminal His-tag HDAC8 expressed in baculovirus expression system
Histone deacetylase 2 = Histone deacetylase 2 (Homo sapiens, UniProt Q92769); assay: Inhibition of HDAC2 in human HeLaS3 cells preincubated for 15 mins followed by HDAC-Glo substrate addition measured after 30 to 45 mins by ELISA; type: cell-based, HeLa S3
HeLa S3 [7] = assay: Selectivity ratio of IC50 for HDAC2 in human HeLaS3 cells to IC50 for HDAC6 in human HeLaS3 cells; type: cell-based
Summary of the method: (§3)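 Ratio of IC50 values measured with the ELISA-based HDAC activity assay using mammalian-derived HDAC isoforms. Each IC50 is the mean of at least two independent trials with standard error.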

[8] = biological target: T1, Protein deacetylase HDAC6 (Homo sapiens); assay: Inhibition of HDAC6 in human U937 cells assessed as increase in alpha-tubulin acetylation at Lys-40 residue after 18 hrs by Western blot method; type: cell-based; conditions: U-937; summary of the method: as §2
cells [9] = type: functional, cell-based; conditions: Homo sapiens, Jurkat, 44 h
HeLa S3 [10] = assay: Selectivity ratio of IC50 for HDAC1 in human HeLaS3 cells to IC50 for HDAC6 in human HeLaS3 cells; type: cell-based; summary of the method: as §3
[11] = Cytotoxicity against human Jurkat cells assessed as cell viability at 10 uM after 44 hrs by MTT assay relative to control; type: functional; conditions: read-out: Activity
Summary of the method: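 MTT viability assay in Jurkat cells at 1 and 10 μM. Data are mean percent viability from at least three independent trials with standard error.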

cells [12] = type: functional, cell-based; conditions: Homo sapiens, MOLM-13, 44 h
HeLa S3 [13] = assay: Selectivity ratio of IC50 for HDAC3 in human HeLaS3 cells to IC50 for HDAC6 in human HeLaS3 cells; type: cell-based; summary of the method: as §3
cells [14] = type: functional, cell-based; conditions: Homo sapiens, U-937, 44 h
Histone deacetylase 8 = biological target: T3, Histone deacetylase 8 (Homo sapiens, UniProt Q9BY41); assay: Inhibition of full length human C-terminal His-tag HDAC8 expressed in baculovirus expression system preincubated for 15 mins followed by HDAC-Glo substrate addition measured after 30 to 45 mins by ELISA
T3 sequence (Q9BY41 whole entry): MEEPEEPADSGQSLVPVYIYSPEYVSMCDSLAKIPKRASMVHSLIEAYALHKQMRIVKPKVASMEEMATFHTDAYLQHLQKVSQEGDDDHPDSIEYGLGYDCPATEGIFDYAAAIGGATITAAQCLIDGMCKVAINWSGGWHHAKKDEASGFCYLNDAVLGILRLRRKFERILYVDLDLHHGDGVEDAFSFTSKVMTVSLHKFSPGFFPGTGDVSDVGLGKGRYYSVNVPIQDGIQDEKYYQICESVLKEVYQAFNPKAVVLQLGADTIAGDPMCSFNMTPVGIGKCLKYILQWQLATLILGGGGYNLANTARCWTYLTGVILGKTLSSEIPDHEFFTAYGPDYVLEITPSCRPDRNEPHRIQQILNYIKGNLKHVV

[15] = biological target: T1, Protein deacetylase HDAC6 (Homo sapiens); assay: Inhibition of HDAC6 in human HeLaS3 cells at 10 uM preincubated for 15 mins followed by HDAC-Glo substrate addition measured after 30 to 45 mins by ELISA; type: cell-based; conditions: HeLa S3; summary of the method: as §1

Histone deacetylase 3, sequence (O15379 whole entry): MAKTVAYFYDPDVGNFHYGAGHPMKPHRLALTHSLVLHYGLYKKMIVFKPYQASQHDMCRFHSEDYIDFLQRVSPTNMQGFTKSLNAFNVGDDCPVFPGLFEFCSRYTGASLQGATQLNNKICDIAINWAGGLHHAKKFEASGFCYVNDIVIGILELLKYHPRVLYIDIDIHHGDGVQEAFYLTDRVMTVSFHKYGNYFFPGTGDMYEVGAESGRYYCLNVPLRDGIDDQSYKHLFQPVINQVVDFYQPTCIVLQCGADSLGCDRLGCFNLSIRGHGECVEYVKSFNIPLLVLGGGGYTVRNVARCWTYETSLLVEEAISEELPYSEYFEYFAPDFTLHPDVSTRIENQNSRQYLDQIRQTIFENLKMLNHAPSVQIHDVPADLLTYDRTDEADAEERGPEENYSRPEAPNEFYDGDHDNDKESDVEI
Histone deacetylase 1, sequence (Q13547 whole entry): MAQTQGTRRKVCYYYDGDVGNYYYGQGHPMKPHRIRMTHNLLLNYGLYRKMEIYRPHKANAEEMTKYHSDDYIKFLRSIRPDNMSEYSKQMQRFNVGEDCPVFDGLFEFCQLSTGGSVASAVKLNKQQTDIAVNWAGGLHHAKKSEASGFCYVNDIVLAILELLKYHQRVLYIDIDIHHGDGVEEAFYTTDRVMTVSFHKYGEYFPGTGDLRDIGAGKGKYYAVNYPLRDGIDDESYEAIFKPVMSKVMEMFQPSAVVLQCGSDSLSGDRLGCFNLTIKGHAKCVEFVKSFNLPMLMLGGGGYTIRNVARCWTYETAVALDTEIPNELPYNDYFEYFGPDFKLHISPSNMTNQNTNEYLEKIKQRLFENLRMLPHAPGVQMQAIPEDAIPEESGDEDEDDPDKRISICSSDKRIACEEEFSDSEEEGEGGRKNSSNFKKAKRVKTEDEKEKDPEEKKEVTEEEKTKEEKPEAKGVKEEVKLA
Histone deacetylase 2, sequence (Q92769 whole entry): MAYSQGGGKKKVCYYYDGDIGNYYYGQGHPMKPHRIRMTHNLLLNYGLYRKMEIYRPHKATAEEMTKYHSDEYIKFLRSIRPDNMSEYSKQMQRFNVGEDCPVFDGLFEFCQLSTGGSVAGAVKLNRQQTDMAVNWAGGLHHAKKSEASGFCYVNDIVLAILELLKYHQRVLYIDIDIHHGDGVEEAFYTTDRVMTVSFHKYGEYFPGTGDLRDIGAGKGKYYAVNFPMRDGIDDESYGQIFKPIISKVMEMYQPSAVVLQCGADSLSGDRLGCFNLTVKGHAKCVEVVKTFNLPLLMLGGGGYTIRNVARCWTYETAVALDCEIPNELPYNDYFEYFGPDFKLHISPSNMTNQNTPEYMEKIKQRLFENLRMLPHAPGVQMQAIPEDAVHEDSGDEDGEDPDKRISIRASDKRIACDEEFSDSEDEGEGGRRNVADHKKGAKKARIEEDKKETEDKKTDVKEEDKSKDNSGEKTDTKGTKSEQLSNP

| Structure (SMILES) | Ratio IC50 (HeLa S3 [1]) | inhibition [2] | IC50 (Histone deacetylase 1) | Ratio IC50 (HeLa S3 [3]) | IC50 (Histone deacetylase 3) | Ratio IC50 (HeLa S3 [6]) | IC50 (Histone deacetylase 2) | IC50 (Histone deacetylase 8) | also measured |
| --- | --- | --- | --- | --- | --- | --- | --- | --- | --- |
| CCCCCCC(CCCCCC(=O)Nc1ccccc1)C(=O)NO (stereo not drawn) | 49 to 300 | Active | 180 µM | 49 to 300 | 98 µM | 49 to 300 | 180 µM | 2 µM | inhibition [4]: Active; IC50 [5]: 0.6 µM; Ratio IC50 (HeLa S3 [7]): 49 to 300; inhibition [8]: Dose-dependent effect; EC50 (cells [9]): 11.8 µM; Ratio IC50 (HeLa S3 [10]): 49 to 300; viability at 10 µM [11]: 47%; EC50 (cells [12]): 10.5 µM; Ratio IC50 (HeLa S3 [13]): 49 to 300; EC50 (cells [14]): 13.8 µM |
| C=CCC(CCCCCC(=O)Nc1ccccc1)C(=O)NO (stereo not drawn) | – | Active | – | – | – | – | – | – | – |
| CCCCCC[C@@H](CCCCCC(=O)Nc1ccccc1)C(=O)NO | 106 to 187 | – | 330 µM | 106 to 187 | 530 µM | 106 to 187 | 580 µM | 3.1 µM | – |
| CCCCCC(CCCCCC(=O)Nc1ccccc1)C(=O)NO (stereo not drawn) | 33 to 92 | Active | 48 µM | 33 to 92 | 43 µM | 33 to 92 | 58 µM | 1.3 µM | inhibition [4]: Active; IC50 [5]: 0.85 µM; Ratio IC50 (HeLa S3 [7]): 33 to 92; Ratio IC50 (HeLa S3 [10]): 33 to 92; Ratio IC50 (HeLa S3 [13]): 33 to 92 |
| CCCCCC[C@H](CCCCCC(=O)Nc1ccccc1)C(=O)NO | – | – | – | – | – | – | – | 0.71 µM | – |
| O=C(CCCCCC(Cc1ccccc1)C(=O)NO)Nc1ccccc1 (stereo not drawn) | 33 to 92 | Active | 84 µM | 33 to 92 | 91 µM | 33 to 92 | 110 µM | 1.2 µM | inhibition [4]: Active; IC50 [5]: 1.5 µM; Ratio IC50 (HeLa S3 [7]): 33 to 92; Ratio IC50 (HeLa S3 [10]): 33 to 92; Ratio IC50 (HeLa S3 [13]): 33 to 92 |
| CCC(CCCCCC(=O)Nc1ccccc1)C(=O)NO (stereo not drawn) | – | Active | – | – | – | – | – | – | – |
| CCCCC(CCCCCC(=O)Nc1ccccc1)C(=O)NO (stereo not drawn) | – | – | – | – | – | – | – | – | inhibition [15]: Active |
| CCCC(CCCCCC(=O)Nc1ccccc1)C(=O)NO (stereo not drawn) | – | Active | – | – | – | – | – | – | – |
| CC(CCCCCC(=O)Nc1ccccc1)C(=O)NO (stereo not drawn) | – | Active | – | – | – | – | – | – | – |
| C#CCC(CCCCCC(=O)Nc1ccccc1)C(=O)NO (stereo not drawn) | – | Active | – | – | – | – | – | – | – |
